The source made the active and inactive calls. The rule behind the calls is not given here.
Tests used:
[1] = system: Cellular tumor antigen p53 (Homo sapiens), P04637 [Y220C]; test: Activation of p53 Y220C mutant in human NUGC3 cells assessed as change in ESR1 mRNA level at 60 uM after 18 hrs by RT-PCR method relative to control; assay type: cell-based
Procedure, shortened: (§1)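 p53 signalling qPCR array covering 84 genes. Cells were exposed for 18 h, with 0.5% DMSO in both compound and control samples. Total RNA was extracted and purified. Fold-changes were calculated by ΔΔCt using β2-microglobulin (B2M) as the housekeeping gene. Two independent biological replicates were run per cell line.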

[2] = system: Cellular tumor antigen p53 (Homo sapiens), P04637 [Y220C]; test: Activation of p53 Y220C mutant in human NUGC3 cells assessed as change in ATM mRNA level at 60 uM after 18 hrs by RT-PCR method relative to control; assay type: cell-based; procedure, shortened: as §1
[3] = molecular target: T1, Cellular tumor antigen p53 (Homo sapiens, UniProt P04637); test: Activation of p53 in human NUGC4 cells assessed as change in PIDD1 mRNA level at 60 uM after 18 hrs by RT-PCR method relative to control; assay type: cell-based; settings: read-out: FC
[4] = molecular target: T1, Cellular tumor antigen p53; test: Activation of p53 in human NUGC4 cells assessed as change in CCNG1 mRNA level at 60 uM after 18 hrs by RT-PCR method relative to control; assay type: cell-based; settings: read-out: FC
Procedure, shortened: (§2)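 p53 signaling qPCR array of 84 p53-pathway genes. Cells were treated in 6-well plates for 18 h with 0.5% DMSO in compound and control samples. Total RNA was extracted and fold-changes were obtained by the ΔΔCt method against untreated control, with β2-microglobulin (B2M) as housekeeping gene. Two independent biological replicates per cell line.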

[5] = molecular target: T1, Cellular tumor antigen p53; test: Activation of p53 in human NUGC4 cells assessed as change in E2F1 mRNA level at 60 uM after 18 hrs by RT-PCR method relative to control; assay type: cell-based; settings: read-out: FC; procedure, shortened: as §2
[6] = system: Cellular tumor antigen p53 (Homo sapiens), P04637 [Y220C]; test: Activation of p53 Y220C mutant in human NUGC3 cells assessed as change in KRAS mRNA level at 60 uM after 18 hrs by RT-PCR method relative to control; assay type: cell-based
Procedure, shortened: (§3)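 p53 signalling qPCR array covering 84 p53 pathway genes. Cells were exposed for 18 h, and compound and control wells both held 0.5% DMSO. Total RNA was extracted and purified. Fold-changes were calculated by the ΔΔCt method against the untreated sample, with β2-microglobulin (B2M) as the housekeeping gene. Each cell line was run in two independent biological replicates.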

[7] = system: Cellular tumor antigen p53 (Homo sapiens), P04637 [Y220C]; test: Activation of p53 Y220C mutant in human NUGC3 cells assessed as change in CDK4 mRNA level at 60 uM after 18 hrs by RT-PCR method relative to control; assay type: cell-based; procedure, shortened: as §1
[8] = molecular target: T1, Cellular tumor antigen p53; test: Activation of p53 in human NUGC4 cells assessed as change in ADGRB1 mRNA level at 60 uM after 18 hrs by RT-PCR method relative to control; assay type: cell-based; settings: read-out: FC; procedure, shortened: as §3
[9] = molecular target: T1, Cellular tumor antigen p53; test: Activation of p53 in human NUGC4 cells assessed as change in PPM1D mRNA level at 60 uM after 18 hrs by RT-PCR method relative to control; assay type: cell-based; settings: read-out: FC
[10] = system: Cellular tumor antigen p53 (Homo sapiens), P04637 [Y220C]; test: Activation of p53 Y220C mutant in human NUGC3 cells assessed as change in HDAC1 mRNA level at 60 uM after 18 hrs by RT-PCR method relative to control; assay type: cell-based; procedure, shortened: as §1
[11] = molecular target: T1, Cellular tumor antigen p53; test: Activation of p53 in human NUGC4 cells assessed as change in BRCA1 mRNA level at 60 uM after 18 hrs by RT-PCR method relative to control; assay type: cell-based; settings: read-out: FC; procedure, shortened: as §2
[12] = molecular target: T1, Cellular tumor antigen p53; test: Activation of p53 in human NUGC4 cells assessed as change in PRKCA mRNA level at 60 uM after 18 hrs by RT-PCR method relative to control; assay type: cell-based; settings: read-out: FC
Huh-7 = test: Upregulation of BBC3 mRNA level in p53 Y220C mutant knockout human HuH7 cells at 30 uM after 18 hrs by RT-PCR method; assay type: functional, cell-based
[13] = molecular target: T1, Cellular tumor antigen p53; test: Activation of p53 in human NUGC4 cells assessed as change in S1AH1 mRNA level at 60 uM after 18 hrs by RT-PCR method relative to control; assay type: cell-based; settings: read-out: FC
[14] = system: Cellular tumor antigen p53 (Homo sapiens), P04637 [Y220C]; test: Activation of p53 Y220C mutant in human NUGC3 cells assessed as change in TP63 mRNA level at 60 uM after 18 hrs by RT-PCR method relative to control; assay type: cell-based; procedure, shortened: as §3
[15] = system: Cellular tumor antigen p53 (Homo sapiens), P04637 [Y220C]; test: Activation of p53 Y220C mutant in human NUGC3 cells assessed as change in BAX mRNA level at 60 uM after 18 hrs by RT-PCR method relative to control; assay type: cell-based; procedure, shortened: as §1
[16] = molecular target: T1, Cellular tumor antigen p53; test: Activation of p53 in human NUGC4 cells assessed as change in EGR1 mRNA level at 60 uM after 18 hrs by RT-PCR method relative to control; assay type: cell-based; settings: read-out: FC; procedure, shortened: as §2
[17] = molecular target: T1, Cellular tumor antigen p53; test: Activation of p53 in human NUGC4 cells assessed as change in MCL1 mRNA level at 60 uM after 18 hrs by RT-PCR method relative to control; assay type: cell-based; settings: read-out: FC; procedure, shortened: as §2
[18] = system: Cellular tumor antigen p53 (Homo sapiens), P04637 [Y220C]; test: Activation of p53 Y220C mutant in human NUGC3 cells assessed as change in RELA mRNA level at 60 uM after 18 hrs by RT-PCR method relative to control; assay type: cell-based; procedure, shortened: as §3
[19] = system: Cellular tumor antigen p53 (Homo sapiens), P04637 [Y220C]; test: Activation of p53 Y220C mutant in human NUGC3 cells assessed as change in TRAF2 mRNA level at 60 uM after 18 hrs by RT-PCR method relative to control; assay type: cell-based; procedure, shortened: as §3
[20] = molecular target: T1, Cellular tumor antigen p53; test: Activation of p53 in human NUGC4 cells assessed as change in TP73 mRNA level at 60 uM after 18 hrs by RT-PCR method relative to control; assay type: cell-based; settings: read-out: FC
[21] = system: Cellular tumor antigen p53 (Homo sapiens), P04637 [Y220C]; test: Activation of p53 Y220C mutant in human HuH7 cells assessed as increase in NOXA mRNA level at 30 uM after 18 hrs by RT-PCR method; assay type: cell-based
Procedure, shortened: (§4)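 Real-time PCR. Cells were treated for 18 h, with 0.5% DMSO in both compound and control samples. Relative mRNA levels were quantified by the ΔΔCt method as fold-change against the untreated sample. Each sample was measured in triplicate, and data are given as mean ± SEM with an unpaired t-test.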

[22] = system: Cellular tumor antigen p53 (Homo sapiens), P04637 [Y220C]; test: Activation of p53 Y220C mutant in human NUGC3 cells assessed as change in BIRC5 mRNA level at 60 uM after 18 hrs by RT-PCR method relative to control; assay type: cell-based; procedure, shortened: as §1
[23] = system: Cellular tumor antigen p53 (Homo sapiens), P04637 [Y220C]; test: Activation of p53 Y220C mutant in human NUGC3 cells assessed as change in CCNG1 mRNA level at 60 uM after 18 hrs by RT-PCR method relative to control; assay type: cell-based; procedure, shortened: as §1
[24] = molecular target: T1, Cellular tumor antigen p53; test: Activation of p53 in human NUGC4 cells assessed as change in GML mRNA level at 60 uM after 18 hrs by RT-PCR method relative to control; assay type: cell-based; settings: read-out: FC; procedure, shortened: as §2
[25] = molecular target: T1, Cellular tumor antigen p53; test: Activation of p53 in human NUGC4 cells assessed as change in MDM4 mRNA level at 60 uM after 18 hrs by RT-PCR method relative to control; assay type: cell-based; settings: read-out: FC; procedure, shortened: as §2
[26] = system: Cellular tumor antigen p53 (Homo sapiens), P04637 [Y220C]; test: Activation of p53 Y220C mutant in human HuH7 cells assessed as increase in p21 mRNA level at 30 uM after 18 hrs by RT-PCR method; assay type: cell-based; procedure, shortened: as §4
[27] = system: Cellular tumor antigen p53 (Homo sapiens), P04637 [Y220C]; test: Activation of p53 Y220C mutant in human NUGC3 cells assessed as change in NFKB1 mRNA level at 60 uM after 18 hrs by RT-PCR method relative to control; assay type: cell-based; procedure, shortened: as §3

CCNC(=O)c1c(O)c(I)c(-n2cccc2)c2sc(N(CC)CC)nc12
fold change (FC) [1]: 2.3 | fold change (FC) [2]: 0.9 | fold induction at 60 µM [3]: 0.8 | fold induction at 60 µM [4]: 1 | fold induction at 60 µM [5]: 0.5 | fold change (FC) [6]: 1.2 | fold change (FC) [7]: 1.3 | fold induction at 60 µM [8]: 2.9 | fold induction at 60 µM [9]: 0.9 | fold change (FC) [10]: 0.6 | fold induction at 60 µM [11]: 0.7 | fold induction at 60 µM [12]: 1 | Activity (Huh-7): inactive | fold induction at 60 µM [13]: 1.2 | fold change (FC) [14]: 1.5 | fold change (FC) [15]: 1.1 | fold induction at 60 µM [16]: 0.7 | fold induction at 60 µM [17]: 0.8 | fold change (FC) [18]: 1.1 | fold change (FC) [19]: 1.4 | fold induction at 60 µM [20]: 0.4 | Activity [21]: Active | fold change (FC) [22]: 0.6 | fold change (FC) [23]: 1.2 | fold induction at 60 µM [24]: 1.9 | fold induction at 60 µM [25]: 0.9 | Activity [26]: Active | fold change (FC) [27]: 1.5

From ChEMBL document CHEMBL4152234, “Aminobenzothiazole derivatives stabilize the thermolabile p53 cancer mutant Y220C and show anticancer activity in p53-Y220C cell lines” (Eur J Med Chem, 2018)
